“And” between values parts separate entries of the source, which are not always exact repeats. Equal values may be shown once. “Also recorded” adds a separate entry of the source. Read-outs that look alike come from different tables or passages of the source.
Experiments:
iNKT cells [1] = type: in vivo, C57BL/6 mice; settings: for IFN-γ levels (Figure 2 panel b, IL-12 panel): at 16 hours
[2] = tested on: murine iNKT hybridoma N38-2C12 (Vα14Vβ8.2b); assay: In vitro stimulation of iNKT hybridoma 2C12 with glycolipid pulsed BMDCs; type: cell-based, mouse; settings: for IL-2 production (ELISA): BMDCs loaded 100 ng/ml for 20 h, co-culture with 2C12 for 16 hours
How it was run: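 Hybridoma kept in cDMEM (DMEM, 10% FCS, glutamine, pen/strep, 2-mercaptoethanol). BMDCs grown 10 days with GM-CSF, pulsed 20 h with 100 ng/ml glycolipid. 5×10^4 hybridoma cells plus 10^5 BMDCs at 37°C. Secreted IL-2 by ELISA at 16 h (n=6). Intracellular IL-2 at 4 h. TCRβ by flow at 24 h with CD45.1 BMDCs, gated CD45.2+CD45.1−7AAD−.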

TCR = assay: Surface plasmon resonance: TCR binding to mCD1d-glycolipid complexes; design: species or system mouse; settings: for Kd: SPR, TCR towards glycolipid presented by mCD1d, 25°C, Langmuir 1:1 model
How it was run: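 Biotinylated birA-tagged mouse CD1d loaded overnight with 6-fold molar excess glycolipid (DMSO stock 1 mg/ml). 500–600 RU of complex captured on streptavidin chip. TCR injected at 0.0156–2 μM in 10 mM Hepes, 150 mM NaCl, 3 mM EDTA, pH 7.4, for 1.5–3 min. Dissociation 45 min at 25°C. Empty-CD1d reference subtracted, Langmuir 1:1 fit. Three runs, separate TCR preparations.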

B16 melanoma cells = assay: B16 melanoma lung metastasis model; type: in vivo, mice; settings: 10 000 BMDCs loaded with glycolipid
How it was run: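 C57BL/6 mice aged 5–12 weeks. B16 cells grown in advanced RPMI with 10% FCS, glutamine and pen/strep, lifted with cell dissociation buffer and washed twice. 2x10^5 or 4x10^5 cells were injected i.v. into the tail vein within 30 min of harvest. Glycolipid-pulsed BMDCs given i.v. (6x10^4 or 1x10^4). Mice killed at day 14 and lungs removed for scoring.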

iNKT cells [3] = type: in vivo, C57BL/6 mice; settings: for serum IFN-γ levels / serum IL-12 levels: 16 hours after injection of 5 μg glycolipid (i.p.)
How it was run: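 C57BL/6 mice aged 5–12 weeks received 5 μg glycolipid i.p. in PBS. Glycolipid solubilised in PBS or vehicle (sucrose/deoxycholate/Tween 20), heated 20 min at 80°C, sonicated 10 min. Serum cytokines measured 16 h after injection. Mean ± s.e.m. of at least sixteen mice, pooled from two independent experiments.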

human iNKT cells = type: cell-based
How it was run: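 Sorted, expanded iNKT cells from healthy adult donors. Autologous PBMCs isolated by density centrifugation, incubated overnight with glycolipid (100 ng/ml), washed and irradiated (40 Gy). 5x10^4 iNKT cells cultured with 10^5 PBMCs in RPMI 1640 plus 10% human AB serum, pyruvate, non-essential amino acids and pen/strep. Supernatant cytokines at 24 h by cytometric bead array. Data pooled from two experiments, two donors.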

[4] = tested on: spleen DCs (CD11c CD11b double positive); assay: Co-stimulatory marker expression on spleen DCs; type: in vivo, mouse
CD1d [5] = assay: Cellular assay of stability of the glycolipid-CD1d complex; type: cell-based, mouse; settings: BMDCs loaded 100 ng/mL 20 hours, wash-off 4h to 48h
How it was run: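 BMDCs grown 10 days with GM-CSF, then pulsed 20 h with 100 ng/mL glycolipid and washed. Cells were held in medium for 4–48 h, and released glycolipid was washed off. They were then co-cultured with 2C12 hybridoma (5×10^4 hybridoma:10^5 BMDCs, cDMEM, 37°C). IL-2 in the medium, normalised to the 4 h point, indicates remaining loaded CD1d. Mean ± s.e.m., n=6.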

CD1d [6] = settings: compared with CD1d-α-GalCer complexes; cited from earlier work
[7] = 600 000 glycolipid-pulsed BMDCs, at 16 and 24 hours
[8] = 600 000 glycolipid-pulsed BMDCs
[9] = 10 000 pulsed BMDCs, 16 hours, compared to NU-α-GalCer and α-GalCer
[10] = 100 ng/ml loading, 24hrs, compared to α-GalCer

Row | SMILES | serum IFN-γ levels (iNKT cells [1]; [7]) | IFN-γ levels (Figure 2 panel b, IL-12 panel) (iNKT cells [1]; [8]) | IL-2 production (ELISA) [2] | Kd (TCR) | lung nodules / anti-metastatic activity (B16 melanoma cells) | serum IFN-γ levels (iNKT cells [3]) | serum IL-12 levels (iNKT cells [3]) | further results
1 | CCCCCCCCCCCCCCCCCCCCCCCCCC(=O)N[C@@H](CO[C@H]1O[C@H](COC(=O)Nc2ccc(Cl)cc2)[C@H](O)[C@H](O)[C@H]1O)[C@H](O)[C@H](O)CCCCCCCCCCCCCC [4ClPhC-α-GalCer, α-GalCer-6″-(4-chlorophenyl)carbamate] | significantly higher compared to NU-α-GalCer | significantly higher compared to α-GalCer | significantly differ from α-GalCer | 0.0493 ± 0.0003 µM |  |  |  | reduced binding affinity (TCR; 49 nM vs. 25 nM): 2 fold
2 | CCCCCCCCCCCCCCCCCCCCCCCCCC(=O)N[C@@H](CO[C@H]1O[C@H](COC(=O)Nc2cccc3ccccc23)[C@H](O)[C@H](O)[C@H]1O)[C@H](O)[C@H](O)CCCCCCCCCCCCCC [NC-α-GalCer, α-GalCer-6″-(1-naphthyl)carbamate] |  |  | significantly differ from α-GalCer | 0.037 µM and 0.0371 µM |  |  |  | 
3 | CCCCCCCCCCCCCCCCCCCCCCCCCC(=O)N[C@@H](CO[C@H]1O[C@H](CNC(=O)Nc2cccc3ccccc23)[C@H](O)[C@H](O)[C@H]1O)[C@H](O)[C@H](O)CCCCCCCCCCCCCC [NU-α-GalCer, α-GalCer-6″-(1-naphthyl)urea] | significantly higher compared to α-GalCer | significantly higher compared to α-GalCer | higher IL-2 levels; also recorded: significantly differ from α-GalCer |  | significantly stronger compared to α-GalCer | significantly lower; also recorded: comparable or slightly lower |  | 
4 | CCCCCCCCCCCCCCCCCCCCCCCCCC(=O)N[C@@H](CO[C@H]1O[C@H](COC(=O)Nc2ccncc2)[C@H](O)[C@H](O)[C@H]1O)[C@H](O)[C@H](O)CCCCCCCCCCCCCC [PyrC-α-GalCer, α-GalCer-6″-(pyridin-4-yl)carbamate] | significantly higher compared to NU-α-GalCer |  | significantly differ from α-GalCer | 0.025 ± 0.003 µM | superior in preventing tumor metastasis; also recorded: reduce the amount of noduli even significantly better |  | significantly higher IL-12 levels than NU-α-GalCer | serum IFN-γ levels (iNKT cells [1]; [9]): significantly higher; serum IL-12 levels (iNKT cells [1]; [9]): significantly higher; serum IL-12 levels (iNKT cells [1]; [7]): even after 24 hours markedly higher than for NU-α-GalCer; also recorded: significantly higher compared to NU-α-GalCer; course of IFN-γ level over time (iNKT cells [1]; glycolipid pulsed BMDCs, in contrast to 4ClPhC-α-GalCer and NU-α-GalCer): increased up to 24 hours after injection; IFN-γ production (human iNKT cells; [10]): slightly elevated; IL-4 production (human iNKT cells; [10]): less production; IL-12 production (human iNKT cells; [10]): slightly elevated; IL-13 production (human iNKT cells; [10]): less production; Th1-biased cytokine secretion (human iNKT cells; purified human iNKT cells, more IFN-γ and IL-12 and less IL-4 and IL-13 compared to α-GalCer): able to induce Th1-biased cytokine secretion; CD40 and OX40L expression ([4]; spleen DCs): induces early CD40 and OX40L upregulation; increase of IL-12 levels (iNKT cells [3]; PyrC-α-GalCer administration, mode and comparator not stated at place): 10 fold
5 | CCCCCCCCCCCCCCCCCCCCCCCCCC(=O)NC(CC1OC(CO)C(O)C(O)C1O)C(O)C(O)CCCCCCCCCCCCCC (stereo not drawn) [α-C-GalCer] |  |  | higher IL-2 levels |  |  |  |  | stability of glycolipid-CD1d complex (IL-2 normalized to 4 hours after wash off) (CD1d [5]): much slower decay compared to α-GalCer; TCRβ expression ([2]; 2C12, 24 hours after coculture with glycolipid-pulsed CD45.1 BMDCs): clear TCRb downregulation; half-life in vivo of complex with CD1d (CD1d [6]): much longer half-life in vivo
6 | CCCCCCCCCCCCCCCCCCCCCCCCCC(=O)N[C@@H](CO[C@H]1O[C@H](CO)[C@H](O)[C@H](O)[C@H]1O)[C@H](O)[C@H](O)CCCCCCCCCCCCCC [α-GalCer, alpha galactosyl ceramide, reference compound] |  |  |  | 0.026 µM and 0.0265 µM |  | significantly lower | significantly lower | CD80 and CD86 expression ([4]; dendritic cell surface): induced upregulation of both CD80 and CD86

Source: publication PMC3817951 (Journal of immunology (Baltimore, Md. : 1950), 2013)
